{
  "source": "ChEMBL document CHEMBL4665824",
  "about": "“Characterization and Discovery of a Selective Small-Molecule Modulator of Mitochondrial Complex I Targeting a Unique Binding Site” (J Med Chem, 2020)",
  "key": {"[1]": {"tested_on": "MC65", "test": "Inhibition of mitochondrial complex 1 in human MC65 cells assessed as protective potency concentration", "format": "cell-based"}, "[2]": {"species_on_record": "Mus musculus", "test": "Binding affinity to purified C57BL/6 mouse cerebral cortex mitochondrial complex 1 assessed as labelling of 75 kDa sub unit at 10 uM in presence of ZCM-I-1 incubated for 45 mins under irradiation by SDS-PAGE analysis", "settings": "Mitochondria", "summary_of_the_method": "(§1)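 Preincubated with DMSO or competitor 45 min at 4 °C, then photoaffinity probe added for 30 min at 4 °C. Irradiated 365 nm, 10 min on ice, then run on SDS-PAGE. Read by in-gel fluorescence (488 nm excitation), or after streptavidin pull-down by silver stain. Three independent experiments.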"}, "[3]": {"species_on_record": "Mus musculus", "test": "Binding affinity to purified C57BL/6 mouse cerebral cortex mitochondrial complex 1 assessed as labelling of 51 kDa sub unit at 10 uM in presence of ZCM-I-1 incubated for 45 mins under irradiation by SDS-PAGE analysis", "settings": "Mitochondria", "summary_of_the_method": "as §1"}, "[4]": {"species_on_record": "Mus musculus", "test": "Binding affinity to purified C57BL/6 mouse cerebral cortex mitochondrial complex 1 assessed as labelling of 24 kDa sub unit at 10 uM in presence of ZCM-I-1 incubated for 45 mins under irradiation by SDS-PAGE analysis", "settings": "Mitochondria", "summary_of_the_method": "as §1"}, "[5]": {"species_on_record": "Mus musculus", "test": "Binding affinity to purified C57BL/6 mouse cerebral cortex mitochondrial complex 1 assessed as labelling of 13 kDa sub unit at 10 uM in presence of ZCM-I-1 incubated for 45 mins under irradiation by SDS-PAGE analysis", "settings": "Mitochondria", "summary_of_the_method": "as §1"}, "[6]": {"species_on_record": "Mus musculus", "test": "Binding affinity to purified C57BL/6 mouse cerebral cortex mitochondrial complex 1 assessed as labelling of IF site ( 49 kDa) sub unit at 10 uM in presence of ZCM-I-1 incubated for 45 mins under irradiation by SDS-PAGE analysis", "settings": "Mitochondria", "summary_of_the_method": "as §1"}, "[7]": {"species_on_record": "Mus musculus", "test": "Inhibition of mitochondrial complex 1 in permeabilized mouse brain mitochondria assessed as reduction in ROS production at 1 uM incubated for 1 hr after TC removal by Amplex Red and horseradish peroxidase based assay"}, "[8]": {"test": "Drug localization in mitochondria human MC65 cells at 3 uM incubated for 3.5 hrs by immunocytochemistry", "format": "ADME", "settings": "mc65, 3.5 h", "summary_of_the_method": "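MC65 cells plated 24 h on poly-D-lysine coverslips, given 3 μM probe for 3.5 h, then MitoTracker Red (300 nM) for 30 min. Fixed in 4% formaldehyde 15 min, DAPI-stained, mounted. Imaged by confocal microscopy (63x/1.40 oil) and analysed for colocalization coefficients.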"}, "[9]": {"test": "Drug localization in mitochondria mouse cortical neuron at 25 uM incubated for 4 hrs by immunocytochemistry", "format": "ADME", "settings": "cortical neurone", "summary_of_the_method": "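Mouse primary cortical neurons (E15.5 C57BL/6J cortex, DIV 10–12; cytarabine 1 μM from DIV 3–6) given 25 μM probe for 4 h, then Mitotracker Red CMXRos (25 nM) for 30 min. Washed by half-media exchanges with phenol-red-free medium. Imaged live by confocal microscopy, 63x/1.4 NA oil objective.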"}, "[10]": {"species_on_record": "Mus musculus", "test": "Binding affinity to purified C57BL/6 mouse cerebral cortex mitochondrial complex 1 assessed as labelling of 75 kDa sub unit at 1 to 10 uM incubated for 45 mins under irradiation by SDS-PAGE analysis", "settings": "Mitochondria, dose microM 1-10, time 45.0 min", "summary_of_the_method": "as §1"}, "[11]": {"species_on_record": "Mus musculus", "test": "Binding affinity to purified C57BL/6 mouse cerebral cortex mitochondrial complex 1 assessed as labelling of 51 kDa sub unit at 1 to 10 uM incubated for 45 mins under irradiation by SDS-PAGE analysis", "settings": "Mitochondria, dose microM 1-10, time 45.0 min", "summary_of_the_method": "as §1"}, "[12]": {"species_on_record": "Mus musculus", "test": "Binding affinity to purified C57BL/6 mouse cerebral cortex mitochondrial complex 1 assessed as labelling of 24 kDa sub unit at 1 to 10 uM incubated for 45 mins under irradiation by SDS-PAGE analysis", "settings": "Mitochondria, dose microM 1-10, time 45.0 min", "summary_of_the_method": "as §1"}, "[13]": {"species_on_record": "Mus musculus", "test": "Binding affinity to purified C57BL/6 mouse cerebral cortex mitochondrial complex 1 assessed as labelling of 13 kDa sub unit at 1 to 10 uM incubated for 45 mins under irradiation by SDS-PAGE analysis", "settings": "Mitochondria, dose microM 1-10, time 45.0 min", "summary_of_the_method": "as §1"}, "[14]": {"species_on_record": "Mus musculus", "test": "Binding affinity to purified C57BL/6 mouse cerebral cortex mitochondrial complex 1 assessed as labelling of IF site ( 49 kDa) sub unit at 1 to 10 uM incubated for 45 mins under irradiation by SDS-PAGE analysis", "settings": "Mitochondria, dose microM 1-10, time 45.0 min", "summary_of_the_method": "as §1"}, "[15]": {"species_on_record": "Mus musculus", "test": "Binding affinity to purified C57BL/6 mouse cerebral cortex mitochondrial complex 1 assessed as labelling of 75 kDa sub unit at 10 uM in presence of NADH incubated for 45 mins under irradiation by SDS-PAGE analysis", "settings": "Mitochondria", "summary_of_the_method": "as §1"}, "[16]": {"species_on_record": "Mus musculus", "test": "Binding affinity to purified C57BL/6 mouse cerebral cortex mitochondrial complex 1 assessed as labelling of 51 kDa sub unit at 10 uM in presence of NADH incubated for 45 mins under irradiation by SDS-PAGE analysis", "settings": "Mitochondria", "summary_of_the_method": "as §1"}, "[17]": {"species_on_record": "Mus musculus", "test": "Binding affinity to purified C57BL/6 mouse cerebral cortex mitochondrial complex 1 assessed as labelling of 24 kDa sub unit at 10 uM in presence of NADH incubated for 45 mins under irradiation by SDS-PAGE analysis", "settings": "Mitochondria", "summary_of_the_method": "as §1"}, "[18]": {"species_on_record": "Mus musculus", "test": "Binding affinity to purified C57BL/6 mouse cerebral cortex mitochondrial complex 1 assessed as labelling of 13 kDa sub unit at 10 uM in presence of NADH incubated for 45 mins under irradiation by SDS-PAGE analysis", "settings": "Mitochondria", "summary_of_the_method": "as §1"}, "[19]": {"species_on_record": "Mus musculus", "test": "Binding affinity to purified C57BL/6 mouse cerebral cortex mitochondrial complex 1 assessed as labelling of 49 kDa sub unit at 10 uM in presence of NADH incubated for 45 mins under irradiation by SDS-PAGE analysis", "settings": "Mitochondria", "summary_of_the_method": "as §1"}, "[20]": {"species_on_record": "Mus musculus", "test": "Binding affinity to purified C57BL/6 mouse cerebral cortex mitochondrial complex 1 assessed as labelling of 49 kDa sub unit at 10 uM in presence of FMN incubated for 45 mins under irradiation by SDS-PAGE analysis", "settings": "Mitochondria", "summary_of_the_method": "as §1"}, "[21]": {"species_on_record": "Mus musculus", "test": "Binding affinity to purified C57BL/6 mouse cerebral cortex mitochondrial complex 1 assessed as labelling of 13 kDa sub unit at 10 uM in presence of FMN incubated for 45 mins under irradiation by SDS-PAGE analysis", "settings": "Mitochondria", "summary_of_the_method": "as §1"}, "[22]": {"species_on_record": "Mus musculus", "test": "Binding affinity to purified C57BL/6 mouse cerebral cortex mitochondrial complex 1 assessed as labelling of 24 kDa sub unit at 10 uM in presence of FMN incubated for 45 mins under irradiation by SDS-PAGE analysis", "settings": "Mitochondria", "summary_of_the_method": "as §1"}, "[23]": {"species_on_record": "Mus musculus", "test": "Binding affinity to purified C57BL/6 mouse cerebral cortex mitochondrial complex 1 assessed as labelling of 51 kDa sub unit at 10 uM in presence of FMN incubated for 45 mins under irradiation by SDS-PAGE analysis", "settings": "Mitochondria", "summary_of_the_method": "as §1"}, "[24]": {"species_on_record": "Mus musculus", "test": "Binding affinity to purified C57BL/6 mouse cerebral cortex mitochondrial complex 1 assessed as labelling of 75 kDa sub unit at 10 uM in presence of FMN incubated for 45 mins under irradiation by SDS-PAGE analysis", "settings": "Mitochondria", "summary_of_the_method": "as §1"}, "[25]": {"species_on_record": "Mus musculus", "test": "Binding affinity to purified C57BL/6 mouse cerebral cortex mitochondrial complex 1 assessed as labelling of 75 kDa sub unit at 10 uM in presence of IQ site inhibitor rotenone incubated for 45 mins under irradiation by SDS-PAGE analysis", "settings": "Mitochondria", "summary_of_the_method": "as §1"}, "[26]": {"species_on_record": "Mus musculus", "test": "Binding affinity to purified C57BL/6 mouse cerebral cortex mitochondrial complex 1 assessed as labelling of 51 kDa sub unit at 10 uM in presence of IQ site inhibitor rotenone incubated for 45 mins under irradiation by SDS-PAGE analysis", "settings": "Mitochondria", "summary_of_the_method": "as §1"}, "[27]": {"species_on_record": "Mus musculus", "test": "Binding affinity to purified C57BL/6 mouse cerebral cortex mitochondrial complex 1 assessed as labelling of 24 kDa sub unit at 10 uM in presence of IQ site inhibitor rotenone incubated for 45 mins under irradiation by SDS-PAGE analysis", "settings": "Mitochondria", "summary_of_the_method": "as §1"}, "[28]": {"species_on_record": "Mus musculus", "test": "Binding affinity to purified C57BL/6 mouse cerebral cortex mitochondrial complex 1 assessed as labelling of 13 kDa sub unit at 10 uM in presence of IQ site inhibitor rotenone incubated for 45 mins under irradiation by SDS-PAGE analysis", "settings": "Mitochondria", "summary_of_the_method": "as §1"}, "[29]": {"species_on_record": "Mus musculus", "test": "Binding affinity to purified C57BL/6 mouse cerebral cortex mitochondrial complex 1 assessed as labelling of 49 kDa sub unit at 10 uM in presence of IQ site inhibitor rotenone incubated for 45 mins under irradiation by SDS-PAGE analysis", "settings": "Mitochondria", "summary_of_the_method": "as §1"}},
  "note": "The source made the active and inactive calls. The rule behind the calls is not given here.",
  "data": [
    {"smiles": "COc1ccc2[nH]cc(CCNC(=O)C(CCC3(CCc4cn(CCOCCOCCNC(=O)CCCCC5SCC6NC(=O)NC65)nn4)N=N3)C(=O)CCc3ccc(O)cc3)c2c1", "note": "(centres undefined)", "values": [
      {"measurement": "INH", "setting": "[1]", "result": "> 3", "unit": "nM"},
      {"measurement": "Activity", "setting": "[2]", "result": "inactive"},
      {"measurement": "Activity", "setting": "[3]", "result": "inactive"},
      {"measurement": "Activity", "setting": "[4]", "result": "inactive"},
      {"measurement": "Activity", "setting": "[5]", "result": "inactive"},
      {"measurement": "Activity", "setting": "[6]", "result": "inactive"}
    ]},
    {"smiles": "COc1ccc2[nH]cc(CCNC(=O)C(CCC3(CCc4cn(CCCNc5ccc([N+](=O)[O-])c6nonc56)nn4)N=N3)C(=O)CCc3ccc(O)cc3)c2c1", "note": "(centres undefined)", "values": [
      {"measurement": "INH", "setting": "[1]", "result": 96.8, "unit": "nM"},
      {"measurement": "inhibition", "setting": "[7]", "result": "inactive"},
      {"measurement": "Drug uptake", "setting": "[8]", "result": "Active"},
      {"measurement": "Drug uptake", "setting": "[9]", "result": "Active"},
      {"measurement": "Activity", "setting": "[10]", "result": "Active"},
      {"measurement": "Activity", "setting": "[11]", "result": "Active"},
      {"measurement": "Activity", "setting": "[12]", "result": "Active"},
      {"measurement": "Activity", "setting": "[13]", "result": "Active"},
      {"measurement": "Activity", "setting": "[14]", "result": "Active"},
      {"measurement": "Activity", "setting": "[3]", "result": "inactive"},
      {"measurement": "Activity", "setting": "[4]", "result": "inactive"},
      {"measurement": "Activity", "setting": "[5]", "result": "inactive"},
      {"measurement": "Activity", "setting": "[6]", "result": "inactive"},
      {"measurement": "Activity", "setting": "[15]", "result": "inactive"},
      {"measurement": "Activity", "setting": "[16]", "result": "inactive"},
      {"measurement": "Activity", "setting": "[17]", "result": "inactive"},
      {"measurement": "Activity", "setting": "[18]", "result": "inactive"},
      {"measurement": "Activity", "setting": "[19]", "result": "inactive"},
      {"measurement": "Activity", "setting": "[20]", "result": "inactive"},
      {"measurement": "Activity", "setting": "[21]", "result": "inactive"},
      {"measurement": "Activity", "setting": "[22]", "result": "inactive"},
      {"measurement": "Activity", "setting": "[23]", "result": "inactive"},
      {"measurement": "Activity", "setting": "[24]", "result": "inactive"},
      {"measurement": "Activity", "setting": "[25]", "result": "Active"},
      {"measurement": "Activity", "setting": "[26]", "result": "Active"},
      {"measurement": "Activity", "setting": "[27]", "result": "Active"},
      {"measurement": "Activity", "setting": "[28]", "result": "Active"},
      {"measurement": "Activity", "setting": "[29]", "result": "Active"}
    ]}
  ]
}
